In the library only some 3.1% were active in any assay of this set; here they are far more common.
MEKK3 PB1 HTS – modulators (inhibitors or enhancers) of MEK5 binding to human MEKK3 PB1 domain. Q99759. bead-based flow cytometry, Alexa488-MEK5 binding to MEKK3; actives lie on both sides; 0 = blocked by unlabeled MEK5, 100 = vehicle. binding response (% of control), % at 10 µM. hit rate 1.4% among 290,000. AID 1529;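 active means binding response more than 3 SD above or below the average of its plate-row segment, actives on both sides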;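 further: Alexa488 bead fluorescence after subtracting the streptavidin-only scavenger bead signal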
MEKK2 mut-MEK5 – signal of MEK5 binding to mutant human MEKK2 PB1 domain | hit rate 0.35% among 290,000 | bead flow cytometry, Alexa488-MEK5 binding to MEKK2 mutant | percent response, % at 10 µM | AID 1530; in the data active means percent response above about 24%, passing the limit was not always enough
MEKK2wt PB1 HTS – raises or lowers MEK5 binding to wildtype human MEKK2 PB1 domain; Q9Y2U5; bead flow cytometry, Alexa488-MEK5 binding to MEKK2 WT; actives lie on both sides; binding response (% of control), % at 10 µM; hit rate 1.1% among 290,000; in the data active means binding response below about 67% or above about 130%
UBC13 inh – blocks human UBC13 polyubiquitin chain formation | P61088 | TR-FRET | inhibition, % at 20 µM | hit rate 0.47% among 330,000 | AID 485273; in the data active means inhibition above about 45%, passing the limit was not always enough
Target sequence (P61088 whole entry, looked up): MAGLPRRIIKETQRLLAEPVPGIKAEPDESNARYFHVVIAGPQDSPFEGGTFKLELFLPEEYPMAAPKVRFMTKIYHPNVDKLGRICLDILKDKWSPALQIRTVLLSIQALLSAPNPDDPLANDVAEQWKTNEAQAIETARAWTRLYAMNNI
Apaf-1 inh – human Apaf-1 inhibition; reconstituted apoptosome caspase-3 activity, DEVD-Rh110 fluorescence; inhibition, % at 20 µM; hit rate 0.71% among 330,000; active means inhibition of at least 40% at 20 µM;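 further: plate controls were DMSO wells for no effect and DEVD-CHO caspase inhibitor wells for full effect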
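detection = Rh110 fluorescence intensity | test system = biochemical Apaf-1 apoptosome reconstitution | also added = cytochrome c and DEVD-Rh110 substrate | schedule = 30 min plus 50 min, RT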
PREPL inh – inhibitors of human prolyl oligopeptidase-like enzyme PREPL | Q4J6C6 | recombinant PREPL, fluorescence polarization activity-based probe | inhibition, % at 5.96 µM | hit rate 0.68% among 320,000 | AID 2751; in the data active means inhibition above about 43%;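 further: 0% = enzyme with DMSO and 100% = wells lacking enzyme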
MEKK2wt confirm – raises or lowers MEK5 binding to wildtype human MEKK2, retest; shares compounds with MEKK3 PB1 HTS; bead flow cytometry, Alexa488-MEK5 binding to MEKK2 WT; actives lie on both sides; binding response (% of control), % at 10 µM; AID 1892; hit rate 2.4% among 5,900; in the data active means binding response below about 16% or above about 210%; inactive means in between
MEKK2mut-MEK5 – signal of MEK5 binding to mutant human MEKK2, retest | shares compounds with MEKK3 PB1 HTS | bead flow cytometry, Alexa488-MEK5 binding to MEKK2 mutant | percent response, % at 10 µM | hit rate 2% among 5,900 | AID 1893; in the data active means percent response mostly above about 71%, no sharp cut-off; inactive means mostly below about 38%;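 further: higher means compound restores mutant binding toward wildtype level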
MEKK3-MEK5 inh – confirmation of inhibitors of MEK5 binding to human MEKK3. shares compounds with MEKK3 PB1 HTS. bead flow cytometry, Alexa488-MEK5 binding to MEKK3; active compounds read low. binding response (% of control), % at 10 µM. hit rate 1.8% among 5,900. AID 1894;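 active means binding response below 72% of control, or above a set upper limit, though filed actives all read lower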;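 further: 100% = DMSO only wells and 0% = binding blocked by excess unlabeled MEK5; lower values mean stronger disruption of MEK5 binding to MEKK3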
Numbers without * were called inactive; x = not tested or not shown; [ ] = remark or other dose.

SMILES	MEKK3 PB1 HTS	MEKK2 mut-MEK5	MEKK2wt PB1 HTS	UBC13 inh	Apaf-1 inh	PREPL inh	others
CC[N+]1=C(C)C(C)(C)c2cc(C)ccc21	100.0	-3.0	77.0	4.7	16.0	-287.6
Cc1cccc(NS(=O)(=O)c2ccc(C)c(C(=O)NCC(c3ccco3)N3CCCCC3)c2)c1 (centres undefined)	x	x	x	-2.7	11.1	x
Cn1c(O)c(N=NC(=O)CNC(=O)c2cccnc2)c2ccccc21	98.0	1.0	94.0	-14.7	5.7	9.9
CS/C(N)=N/N=C/c1cc(Br)cc(Br)c1O	129.0*	26.0	128.0	11.6	-13.2	13.2	MEKK2wt confirm=100.0;MEKK2mut-MEK5=2.0;MEKK3-MEK5 inh=100.0
CC1(C)CC(=O)C(C(O)c2cccc([N+](=O)[O-])c2)C(C)(C)N1 (centres undefined)	112.0	25.0*	111.0	-1.3	-11.8	9.8	MEKK2wt confirm=107.0;MEKK2mut-MEK5=6.0;MEKK3-MEK5 inh=104.0
COCCN(C(=S)Nc1ccc(OC)cc1)C1CCN(C(C)C)CC1	134.0*	1.0	109.0	1.1	-3.8	2.5	MEKK2wt confirm=100.0;MEKK2mut-MEK5=7.0;MEKK3-MEK5 inh=105.0
Cc1ccc(C(=O)NCCc2nnc3ccc(SCC(=O)Nc4c(C)cc(C)cc4C)nn23)cc1	133.0*	1.0	108.0	-3.1	0.5	-6.5	MEKK2wt confirm=103.0;MEKK2mut-MEK5=2.0;MEKK3-MEK5 inh=101.0
Cc1ccc(NS(=O)(=O)c2cc([N+](=O)[O-])ccc2NNC(=S)Nc2cccc(Cl)c2)c(C)c1	136.0*	-2.0	68.0	x	x	10.2	MEKK2wt confirm=87.0;MEKK2mut-MEK5=-7.0;MEKK3-MEK5 inh=93.0
CNC[C@@H]1Oc2ccc(NS(=O)(=O)c3ccc(OC)cc3)cc2CC(=O)N([C@H](C)CO)C[C@@H]1C	x	x	x	11.8	7.8	10.8
CCCN1CCN(C(=O)CCc2nnc3ccc(N4CCN(c5cccc(OC)c5)CC4)nn23)CC1	99.0	3.0	103.0	6.6	-3.7	26.8
COc1cc(NC(=S)NCc2ccc(S(N)(=O)=O)cc2)c(OC)cc1Cl	59.0*[inhibitor]	0.0	102.0	2.3	-2.6	-4.9	MEKK2wt confirm=103.0;MEKK2mut-MEK5=3.0;MEKK3-MEK5 inh=101.0
C/C(=N\NC(=O)Cc1c(C)[nH][nH]c1=O)c1ccc(Cl)c(Cl)c1	100.0	-2.0	99.0	-2.1	-5.0	3.6
CC(C)CNC(=O)NC(=O)COC(=O)c1cccc(NS(=O)(=O)c2ccc(F)c(F)c2)c1	134.0*	1.0	109.0	5.7	13.8	10.2	MEKK2wt confirm=104.0;MEKK2mut-MEK5=7.0;MEKK3-MEK5 inh=101.0
O=C(CCc1nc2ccccc2s1)OCC(=O)c1ccc[nH]1	104.0	-5.0	103.0	-5.0	-3.2	-22.4
N#CC1=C(N)Oc2n[nH]c(-c3cccs3)c2C1c1cccnc1 (centres undefined)	123.0*	6.0	108.0	5.8	5.2	9.3	MEKK2wt confirm=120.0;MEKK2mut-MEK5=6.0;MEKK3-MEK5 inh=92.0
Cc1ccccc1S(=O)(=O)Cc1ccc(C(=O)N(C)C2CCCCC2)o1	101.0	3.0	98.0	4.0	10.1	2.5
COc1ccc(-c2cc(C(F)(F)F)c3c(n2)sc2c(O)cc(=O)[nH]c23)c(OC)c1	103.0	-2.0	88.0	-26.7	14.4	10.5
CC(=O)C[C@H](O)CC(=O)[C@H]1OC(=O)CC/C=C\Cc2ccccc21	x	x	x	-10.2	2.4	18.2
CCOC(=O)CCC(NC(=O)CCC(=O)NC(CCC(=O)OCC)C(=O)OCC)C(=O)OCC (centres undefined)	99.0	0.0	96.0	7.9	-13.2	-2.7
Cc1ccc(C2C(C#N)=C(N)Oc3n[nH]c(-c4cccs4)c32)cc1 (centres undefined)	91.0	-2.0	96.0	1.7	26.5	-2.9
Nc1ccc(S(=O)(=O)Nc2nccc(/C=C/c3ccccc3F)n2)cc1	134.0*	0.0	116.0	-3.2	2.2	8.1	MEKK2wt confirm=95.0;MEKK2mut-MEK5=-3.0;MEKK3-MEK5 inh=97.0
O=C(COC(=O)c1c(Cl)cccc1Cl)Nc1ccccc1Br	117.0	1.0	103.0	-3.9	8.2	2.0
COC(=O)C1Cc2c([nH]c3ccccc23)CN1C(C)=O (centres undefined)	100.0	6.0	106.0	3.6	-0.8	13.2
Cc1cccc(C)c1OCC(O)CN1CCC(CN2C(=O)c3cccc4cccc(c34)C2=O)CC1 (centres undefined)	97.0	20.0	150.0*	29.4	15.0	-0.3	MEKK2wt confirm=134.0;MEKK2mut-MEK5=48.0;MEKK3-MEK5 inh=104.0
CCOc1cccc(CNCc2ccc(C(=O)O)cc2)c1	50.0*[inhibitor]	-17.0	58.0	-1.3	-2.3	2.6	MEKK2wt confirm=101.0;MEKK2mut-MEK5=-6.0;MEKK3-MEK5 inh=101.0
SMILES	MEKK3 PB1 HTS	MEKK2 mut-MEK5	MEKK2wt PB1 HTS	UBC13 inh	Apaf-1 inh	PREPL inh	others
Cc1csc2nc(SCC(=O)Nc3ccccc3F)[nH]c(=O)c12	103.0	-1.0	107.0	-5.0	0.2	5.5
CS(=O)(=O)c1ccc(CNC(=O)C2(C(F)(F)F)C/C(=C\Cc3ccccc3)CCCO2)cc1 (centres undefined)	81.0*[inhibitor]	-7.0	85.0	3.5	6.7	-1.5	MEKK2wt confirm=102.0;MEKK2mut-MEK5=5.0;MEKK3-MEK5 inh=104.0
COc1cc(NC(=O)c2cccc(Cl)c2)ccc1NC(=O)c1cccs1	133.0*	0.0	116.0	10.4	-5.6	9.9	MEKK2wt confirm=102.0;MEKK2mut-MEK5=-30.0;MEKK3-MEK5 inh=94.0
CC(C)(C)c1ccc(/C=C/C(=O)N2CCOCC2)cc1	134.0*	0.0	105.0	-6.3	12.2	9.5	MEKK2wt confirm=101.0;MEKK2mut-MEK5=1.0;MEKK3-MEK5 inh=102.0
Cc1ccc(C(=O)NCCN2CCNC2=O)cc1	129.0*	28.0	131.0	9.2	-15.3	2.2	MEKK2wt confirm=101.0;MEKK2mut-MEK5=1.0;MEKK3-MEK5 inh=99.0
CCCc1cc(=O)[nH]c(SCC(=O)Nc2cccc(S(=O)(=O)N3CCCCC3)c2)n1	x	x	x	-7.8	11.9	12.9
Cc1ccc(CNC(=O)C(=O)NCC2OCCN2C(=O)c2cccs2)cc1 (centres undefined)	135.0*	0.0	103.0	4.7	-12.2	-3.0	MEKK2wt confirm=104.0;MEKK2mut-MEK5=2.0;MEKK3-MEK5 inh=105.0
C(#Cc1ccccc1)C[N+]1(CC#Cc2ccccc2)CCCC1	97.0	-1.0	96.0	1.4	-3.2	1.8
O=C(c1ccc(Cl)cc1)N(Cc1ccco1)C1CCS(=O)(=O)C1 (centres undefined)	2.0*[inhibitor]	-32.0	1.0*[inhibitor]	0.5	-9.5	19.9	MEKK2wt confirm=103.0;MEKK2mut-MEK5=-1.0;MEKK3-MEK5 inh=104.0
Cc1ccc(C(=O)C2(C)C3c4cc(Br)ccc4OC(=O)C32C(=O)c2ccco2)cc1 (centres undefined)	24.0*[inhibitor]	-42.0	39.0*[inhibitor]	-1.3	-2.2	-11.7	MEKK2wt confirm=96.0;MEKK2mut-MEK5=-6.0;MEKK3-MEK5 inh=96.0
CCNc1ccc(C(=O)OCC(=O)NCc2ccccc2Cl)cc1[N+](=O)[O-]	140.0*	1.0	111.0	2.5	-6.7	1.3	MEKK2wt confirm=100.0;MEKK2mut-MEK5=-2.0;MEKK3-MEK5 inh=102.0
Cn1nc(-c2ccc(Cl)cc2)c2cc(C(=O)NCCCN3CCCC3)sc21	105.0	21.0	201.0*	40.4	49.2*	-64.3	MEKK2wt confirm=176.0;MEKK2mut-MEK5=37.0;MEKK3-MEK5 inh=106.0
CCc1ccccc1OCC(=O)Nc1cc(S(=O)(=O)N(CC)CC)ccc1N1CCOCC1	x	x	x	-0.7	17.2	5.9
CCN(C(=O)c1c(C)cc(=O)oc1C)c1ccc2c(c1)OCO2	103.0	-1.0	104.0	-7.5	5.9	4.8
